Test results: publication PMC5004525 (Pharmacognosy Research, 2016)
“Also recorded” adds a separate entry of the source.

Experiments:
Format in all cases: biochemical
[1] = biological target: rat liver glutathione transferase enzyme; assay: Inhibition of rat liver GST
Summary of the method: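 Rat liver cytosol was the 100,000 ×g 60 min supernatant, taken after a 12,500 ×g spin of homogenate in 67 mM phosphate, pH 7.4, with 1.15% KCl. Assay used 0.125 mg/mL cytosol, 0.1 M potassium phosphate pH 6.5, 0.001 M GSH and CDNB, read at 340 nm for 5 min. Blanks used cytosol heat-denatured at 60°C for 20 min.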

[2] = tested on: rat liver UDP-glucuronosyltransferase enzyme (rat liver microsomes); assay: Inhibition of rat liver UGT in rat liver microsomes; conditions: up to the highest concentration investigated
human recombinant UGT2B7 = biological target: T1, human recombinant UGT2B7 (Homo sapiens, UniProt P16662); assay: UGT-Glo luminescent inhibition assay, human recombinant UGT2B7; conditions: human recombinant enzyme
T1 sequence (P16662 24-529): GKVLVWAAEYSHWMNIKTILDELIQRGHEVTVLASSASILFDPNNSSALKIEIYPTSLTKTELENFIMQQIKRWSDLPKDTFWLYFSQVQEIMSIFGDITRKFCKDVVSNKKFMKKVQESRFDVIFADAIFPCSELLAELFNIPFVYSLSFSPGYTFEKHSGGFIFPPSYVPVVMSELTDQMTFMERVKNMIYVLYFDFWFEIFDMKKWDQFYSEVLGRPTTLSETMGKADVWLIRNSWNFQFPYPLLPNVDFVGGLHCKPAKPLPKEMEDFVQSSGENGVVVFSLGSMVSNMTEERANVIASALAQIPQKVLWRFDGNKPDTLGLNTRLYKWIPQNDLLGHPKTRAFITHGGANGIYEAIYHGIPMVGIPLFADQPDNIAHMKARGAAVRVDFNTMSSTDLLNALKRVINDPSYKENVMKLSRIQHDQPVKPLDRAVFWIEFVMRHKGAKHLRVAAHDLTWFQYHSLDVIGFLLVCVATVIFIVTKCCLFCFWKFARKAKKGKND

[3] = biological target: human glutathione transferase Pi-1 (hGSTP1) (Homo sapiens, UniProt P09211); assay: Inhibition of human GST Pi-1
Summary of the method: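 Purified recombinant human GSTP1 (0.003 mg/mL) in 0.1 M potassium phosphate, pH 6.5, with 0.001 M GSH and CDNB as substrate. Test compounds were tested at 0.01–500 µM and extracts at 0.01–1000 µg/mL. CDNB–GSH conjugation was read at 340 nm over 20 min. The blank replaced enzyme with buffer. Activity is expressed as percent of no-inhibitor control, 5 replicates.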

human recombinant UGT1A1 = biological target: T2, human recombinant UGT1A1 (Homo sapiens, UniProt P22309); assay: UGT-Glo luminescent inhibition assay, human recombinant UGT1A1
T2 sequence (P22309 26-533): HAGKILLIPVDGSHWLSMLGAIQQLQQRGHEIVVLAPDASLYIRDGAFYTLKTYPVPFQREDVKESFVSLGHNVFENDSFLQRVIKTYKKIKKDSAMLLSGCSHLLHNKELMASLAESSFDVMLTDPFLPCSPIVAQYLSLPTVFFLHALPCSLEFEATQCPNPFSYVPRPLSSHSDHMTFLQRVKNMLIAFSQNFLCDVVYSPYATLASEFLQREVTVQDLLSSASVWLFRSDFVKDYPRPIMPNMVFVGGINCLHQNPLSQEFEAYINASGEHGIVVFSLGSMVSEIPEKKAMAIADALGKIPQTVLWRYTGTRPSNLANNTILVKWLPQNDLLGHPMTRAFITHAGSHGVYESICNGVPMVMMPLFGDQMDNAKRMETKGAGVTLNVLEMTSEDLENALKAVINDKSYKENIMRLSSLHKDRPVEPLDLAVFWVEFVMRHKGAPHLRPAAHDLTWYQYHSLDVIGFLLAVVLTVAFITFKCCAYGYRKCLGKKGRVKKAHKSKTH
Summary of the method: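 UGT-Glo luminescent assay at 37°C with 0.1 mg/mL UGT supersomes, 20 µM multienzyme substrate and 4 mM UDPGA. Incubation was 90 min for UGT1A1 and 60 min for UGT2B7. Reactions were stopped with luciferin detection reagent plus D-cysteine for 20 min at room temperature, then luminescence read. Control microsomes lacking UGT served as negative control. Extracts were tested at 0.1–1000 µg/mL and constituents at 0.02–200 µM. IC50 was fitted by nonlinear regression; three determinations from two experiments.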

human glutathione transferase Pi-1 (hGSTP1), sequence (P09211 2-210 limits assumed): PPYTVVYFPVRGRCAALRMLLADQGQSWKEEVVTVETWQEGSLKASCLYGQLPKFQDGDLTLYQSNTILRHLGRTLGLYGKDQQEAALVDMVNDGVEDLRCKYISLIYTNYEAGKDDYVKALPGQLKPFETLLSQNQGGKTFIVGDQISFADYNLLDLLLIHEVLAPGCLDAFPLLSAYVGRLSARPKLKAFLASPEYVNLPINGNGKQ

With Tannic acid [reference compound] the “IC50, rat liver GST” value ([1]; CDNB substrate, mean ± SEM, n = 5) was 4.83 ± 2.29 µg/mL.

In the case of `CC(C)=CCCC(C)c1ccc(C)cc1` (centres unmarked) [Curcumene, curcumene], the “inhibition of rat liver UGT enzyme activity (in words)” value [2] is reported as “did not show any inhibition”, the “inhibition of rat liver GST (in words)” value [1] is reported as “very low inhibition or no inhibition” and the “inhibition of UGT2B7 (in words)” value (human recombinant UGT2B7) is reported as “did not show any inhibition; also recorded: weaker inhibition”. The “inhibition of hGSTP1 (in words)” value [3] was “did not show inhibition”, the “percentage of inhibition of hGSTP1 activity” value ([3]; at the highest concentration determined (compounds 500 µM)) was less than 50% and the “inhibition of UGT1A1 (in words)” value (human recombinant UGT1A1; human recombinant enzyme) was “weaker inhibition”.

In the case of `CC(C)=CCC[C@@H](C)c1ccc(C)c(O)c1` [Xanthorrhizol, xanthorrhizol], the “inhibition of rat liver GST (in words)” value [1] is reported as “very low inhibition or no inhibition”, the “inhibition of hGSTP1 (in words)” value [3] is reported as “did not show inhibition” and the inhibition at 500 µM ([3]; read-out: percentage of inhibition of hGSTP1 activity) is reported as less than 50%. The “inhibitory effect on UGT1A1 compared to UGT2B7” value (human recombinant UGT1A1; ratio of IC50 values UGT2B7/UGT1A1) was 3 times.
